Measured values published in ChEMBL document CHEMBL4342467, “Discovery of a Novel Dual-Target Inhibitor of ERK1 and ERK5 That Induces Regulated Cell Death to Overcome Compensatory Mechanism in Specific Tumor Types” (J Med Chem, 2020).
The source made the active and inactive calls. No cut-off for these calls is given here.

Legend:
[1] = molecular target: Mitogen-activated protein kinase 3 (Homo sapiens) (UniProt P27361); assay: Inhibition of ERK1 (unknown origin) at 1 uM by Z'-Lyte assay relative to control
Mitogen-activated protein kinase 3 (Homo sapiens), sequence (P27361 whole entry): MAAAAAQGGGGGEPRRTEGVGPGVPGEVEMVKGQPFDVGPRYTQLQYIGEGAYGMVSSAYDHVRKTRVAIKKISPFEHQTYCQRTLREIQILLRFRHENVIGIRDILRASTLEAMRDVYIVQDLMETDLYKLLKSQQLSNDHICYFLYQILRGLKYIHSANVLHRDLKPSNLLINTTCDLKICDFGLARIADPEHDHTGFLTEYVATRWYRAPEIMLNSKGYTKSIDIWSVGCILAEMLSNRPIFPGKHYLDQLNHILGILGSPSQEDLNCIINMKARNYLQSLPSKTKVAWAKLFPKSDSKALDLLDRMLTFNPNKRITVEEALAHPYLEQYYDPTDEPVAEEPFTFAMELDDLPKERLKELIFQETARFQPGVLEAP

[2] = molecular target: Mitogen-activated protein kinase 7 (Homo sapiens) (UniProt Q13164); assay: Inhibition of ERK5 in human MKN74 cells harboring ERK1/2 siRNA assessed as reduction in ERK5 phosphorylation at 1 uM by Western blot analysis; format: cell-based
Mitogen-activated protein kinase 7 (Homo sapiens), sequence (Q13164 2-816 limits assumed): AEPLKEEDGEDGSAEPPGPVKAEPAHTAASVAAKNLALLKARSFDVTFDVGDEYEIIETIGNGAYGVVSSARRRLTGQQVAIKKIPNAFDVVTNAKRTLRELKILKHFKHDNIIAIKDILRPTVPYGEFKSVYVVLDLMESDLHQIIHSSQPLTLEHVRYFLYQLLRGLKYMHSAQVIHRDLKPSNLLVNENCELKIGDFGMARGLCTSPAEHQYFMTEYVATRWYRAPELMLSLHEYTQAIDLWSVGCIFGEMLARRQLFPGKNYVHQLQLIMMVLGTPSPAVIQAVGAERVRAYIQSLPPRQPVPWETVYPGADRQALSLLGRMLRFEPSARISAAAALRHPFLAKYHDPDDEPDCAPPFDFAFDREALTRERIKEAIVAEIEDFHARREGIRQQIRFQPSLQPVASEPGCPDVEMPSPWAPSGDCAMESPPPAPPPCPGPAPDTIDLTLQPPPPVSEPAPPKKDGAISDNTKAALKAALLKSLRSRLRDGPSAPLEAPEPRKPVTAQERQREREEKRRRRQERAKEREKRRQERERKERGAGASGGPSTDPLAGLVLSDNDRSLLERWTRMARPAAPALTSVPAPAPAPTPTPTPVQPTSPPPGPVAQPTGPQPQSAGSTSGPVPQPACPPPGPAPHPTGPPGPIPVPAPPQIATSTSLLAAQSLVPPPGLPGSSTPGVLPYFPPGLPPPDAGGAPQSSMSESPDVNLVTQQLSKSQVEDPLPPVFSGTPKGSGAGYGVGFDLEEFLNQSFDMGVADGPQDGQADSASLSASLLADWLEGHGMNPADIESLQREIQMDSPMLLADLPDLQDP
In short: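 MKN-74 cells were transfected with ERK1/2-specific siRNA or negative-control siRNA, then exposed to compound. ERK1/2, p-ERK1/2, ERK5 and p-ERK5 were read by immunoblotting, with GAPDH as loading control.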

[3] = molecular target: Mitogen-activated protein kinase 7 (Homo sapiens) (UniProt Q13164); assay: Inhibition of ERK5 (unknown origin) at 1 uM by Z'-Lyte assay relative to control
[4] = test system: MKN-74; assay: Antiproliferative activity against human MKN74 cells assessed as reduction in cell viability measured after 24 hrs; format: functional, cell-based; conditions: MKN-74, 24 h
[5] = test system: HL-60; assay: Antiproliferative activity against human HL60 cells assessed as reduction in cell viability measured after 24 hrs; format: functional, cell-based; conditions: HL-60, 24 h
[6] = test system: HeLa; assay: Antiproliferative activity against human HeLa cells assessed as reduction in cell viability measured after 24 hrs; format: functional, cell-based
[7] = molecular target: Mitogen-activated protein kinase 1 (Homo sapiens) (UniProt P28482); assay: Inhibition of ERK2 (unknown origin) at 1 uM by Z'-Lyte assay relative to control
Mitogen-activated protein kinase 1 (Homo sapiens), sequence (P28482 whole entry): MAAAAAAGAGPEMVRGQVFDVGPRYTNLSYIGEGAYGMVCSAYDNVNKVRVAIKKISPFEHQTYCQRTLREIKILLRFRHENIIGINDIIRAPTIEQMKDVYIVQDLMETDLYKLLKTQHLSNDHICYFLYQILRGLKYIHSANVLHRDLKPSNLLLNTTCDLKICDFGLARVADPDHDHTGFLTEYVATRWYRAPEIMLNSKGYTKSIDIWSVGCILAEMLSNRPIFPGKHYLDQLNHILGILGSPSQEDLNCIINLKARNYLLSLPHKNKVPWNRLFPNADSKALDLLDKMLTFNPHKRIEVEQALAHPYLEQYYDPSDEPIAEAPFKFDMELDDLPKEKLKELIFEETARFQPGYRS

| inhibition [1] [%] | inhibition [2] | inhibition [3] [%] | IC50 [4] [µM] | IC50 [5] [µM] | IC50 [6] [µM] | inhibition [7] [%] | Structure (SMILES) |
| --- | --- | --- | --- | --- | --- | --- | --- |
| 98.8 | inactive | < 50 | > 50 | 1.06 | > 50 | 99.2 | O=C(Nc1ccc2[nH]nc(-c3ccncc3)c2c1)[C@@H]1CCN(CC(=O)N2CCN(c3ccc(-c4ncccn4)cc3)CC2)C1 |
| < 50 | Active |  | > 50 | 10.6 | > 50 | < 50 | CCOc1cc(N2CCC(O)CC2)ccc1Nc1ncc2c(n1)N(C)c1ccccc1C(=O)N2C |
